Measured values reported in ChEMBL document CHEMBL1121519, “Basic antiinflammatory compounds. N,N',N''-Trisubstituted guanidines” (J Med Chem, 1980).

How the values were obtained:
[1] = tested on: Rattus norvegicus; experiment: Percent inhibition of carrageenan paw edema in rat, administered orally at a dose of one tenth of oral lethal dose in mice; format: functional
Summary of the method: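 1 h later, 0.1 mL of 1% carrageenan was injected into the right hind-paw plantar tissue. Paw swelling was measured by mercury-displacement plethysmometry 3 h after carrageenan, compared with controls.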

[2] = Lethal dose in mice determined by Litchfield and Wilcoxon methods after peroral administration.; format: toxicity, organism-based; details: mouse, in vivo, po
Summary of the method: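 Median lethal dose found after oral dosing of mice, four mice per dose level, and calculated by the Litchfield–Wilcoxon method.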

[3] = target: Cyclooxygenase (Bos taurus) (UniProt O62664+O62698); experiment: Inhibition of prostaglandin synthetase in bovine seminal vesicle microsomes using Beckman liquid scintillation counter at 10 e-5 M; details: Microsome

Row | SMILES | Inhibition [1] [%] | LD50 [2] [mg/kg] | inhibition [3] [%]
1 | Cc1cc(N/C(=N/C2CCCC(C)C2C)Nc2nccs2)c2ccccc2n1.Cl (stereo not given) | 47 | > 1000 | 7
2 | CC(C)(C)/N=C(\Nc1ccccc1)Nc1nccs1 | 24 | > 1000 | 6.4
3 | COc1ccc2nccc(N/C(=N/C(C)(C)C)Nc3nccs3)c2c1 | 42 | > 1000 | 12.7
4 | Cc1cc(N/C(=N/CC(C)C)Nc2nccs2)c2ccccc2n1 | 57 | 1000 | 18
5 | Cc1cc(NC(=N)NC(C)(C)C)c2ccccc2n1 | 5 | 100 | 11.7
6 | Cc1ccc2nccc(N/C(=N/C3CCCCC3)Nc3nccs3)c2c1 | 12 | > 1000 | 7.2
7 | Cc1cc(N/C(=N\C(C)(C)C)Nc2nccs2)ccn1 | 13 | 250 | 14.9
8 | CC/N=C(/Nc1nccs1)Nc1cc(C)nc2ccccc12 | 56 | 100 | 8
9 | Cc1cc(N/C(=N/C(C)(C)C)Nc2nc3ccccc3s2)c2ccccc2n1 | 18 | > 1000 | 51.8
10 | Cc1cc(N/C(=N/C2CCCCCC2)Nc2nccs2)c2ccccc2n1 | 19 | > 1000 | 34.8
11 | CC(C)(C)/N=C(/Nc1nccs1)Nc1nccc2ccccc12 | 18 | > 1000 | 3.4
12 | Cc1cc(N/C(=N/c2ccccc2C)Nc2nccs2)c2ccccc2n1 | 53 | > 1000 | 14.8
13 | CCCc1cc(N/C(=N/C2CCCCC2)Nc2nccs2)c2ccccc2n1 | 54 | > 1000 | 56
14 | Cc1cc(N/C(=N/C2CCC(C)CC2)Nc2nccs2)c2ccccc2n1 (stereo not given) | 39 | > 1000 | 12.6
15 | CC(C)c1cc(N/C(=N/C2CCCCC2)Nc2nccs2)c2ccccc2n1 | 36 | > 1000 | 0
16 | c1ccc2c(N/C(=N/C3CCCCC3)Nc3nccs3)ccnc2c1 | 46 | > 1000 | 21.2
17 | Cc1cc(N/C(=N/C(C)(C)C)Nc2nnc(S)s2)c2ccccc2n1 | 16 | > 1000 | 6
18 | Cc1ccc2cc(N/C(=N\C(C)(C)C)Nc3nccs3)ccc2n1 | 43 | > 1000 | 3.7
19 | CC(C)(C)/N=C(\Nc1ccncc1)Nc1nccs1 | 15 | 300 | –
20 | Clc1ccc2c(N/C(=N/C3CCCCC3)Nc3nccs3)ccnc2c1 | 56 | > 1000 | 21.6
21 | Cc1cc(N/C(=N/C2CCCCC2)Nc2nc(C(=O)O)cs2)c2ccccc2n1 | 9 | > 1000 | 2.9
22 | CC(C)Cc1cc(N/C(=N/C2CCCCC2)Nc2nccs2)c2ccccc2n1 | 40 | > 1000 | 11
23 | Cc1ccc2nc(C)cc(N/C(=N/C(C)(C)C)Nc3nccs3)c2c1 | 42 | > 1000 | -7.5
24 | Cc1cc(N/C(=N/C(C)(C)C)Nc2ccccn2)c2ccccc2n1 | 36 | > 1000 | 30.1
25 | CCC(C)/N=C(/Nc1nccs1)Nc1cc(C)nc2ccccc12 (stereo not given) | 57 | 400 | 10.5
26 | CCC(C)(C)/N=C(\Nc1cccnc1)Nc1nccs1 | 82 | > 1000 | 0
27 | Cc1nc2ccccc2cc1N/C(=N\C(C)(C)C)Nc1nccs1 | 24 | > 1000 | 2.3

Row | SMILES | Inhibition [1] [%] | LD50 [2] [mg/kg] | inhibition [3] [%]
28 | Cc1cc(N/C(=N/C23C[C@H]4C[C@@H](C2)C[C@@H](C3)C4)Nc2nccs2)c2ccccc2n1 | 17 | > 1000 | 32
29 | CC(C)(C)/N=C(\Nc1nccs1)Nc1ccnc2ccccc12 | 29 | > 1000 | 23.8
30 | CC(C)(C)/N=C(/Nc1nccs1)Nc1cccc2c(O)cccc12 | 22 | > 1000 | –
31 | CC(C)(C)N=C(Nc1nccs1)Nc1nccs1 | 49 | > 1000 | 13.1
32 | Cc1cc(N/C(=N/C2CCCCC2)Nc2ccccn2)c2ccccc2n1 | 23 | > 1000 | 0.4
33 | Cc1cc(N/C(=N/C2CCCCC2)Nc2nncs2)c2ccccc2n1 | 40 | 250 | 15.1
34 | Cc1cc(N/C(=N/C2CCCCC2)Nc2ncc(C(=O)O)s2)c2ccccc2n1 | 30 | > 1000 | 8.4
35 | Cc1cc(NC(=N)NC2CCCCC2)c2ccccc2n1 | – | > 1000 | –
36 | CC(C)(C)/N=C(/Nc1nccs1)Nc1cccc2cccnc12 | 8 | > 1000 | 4.3
37 | Cc1c(Cl)cccc1N/C(=N\C(C)(C)C)Nc1nccs1 | 17 | > 1000 | 9.5
38 | Cc1ccc2cccc(N/C(=N\C(C)(C)C)Nc3nccs3)c2n1 | 4 | > 1000 | 7
39 | CC(C)(C)/N=C(/Nc1nccs1)Nc1cccc2ncccc12 | 21 | > 1000 | 9
40 | Cc1cc(N/C(=N\C(C)CCCC(C)C)Nc2nccs2)c2ccccc2n1 (stereo not given) | 25 | > 1000 | 1.7
41 | Cc1cc(N/C(=N/C(C)(C)C)Nc2nc(C)c(C)s2)c2ccccc2n1 | 19 | > 1000 | 64.2
42 | CC(C)(C)/N=C(\N)Nc1nccs1.O=C(O)/C=C\C(=O)O | 54 | 600 | 29
43 | CC(C)(C)/N=C(\Nc1cnc2ccccc2c1)Nc1nccs1 | 36 | > 1000 | -1
44 | Cc1cc(N/C(=N\C(C)C(C)(C)C)Nc2nccs2)c2ccccc2n1 (stereo not given) | 36 | > 1000 | 4
45 | CCc1cc(N/C(=N/C2CCCCC2)Nc2nccs2)c2ccccc2n1 | 24 | > 1000 | 67
46 | Cc1cc(N/C(=N/C(C)(C)C)Nc2ccccc2)c2ccccc2n1 | 34 | 40 | 43.9
47 | Cc1cc(N/C(=N/C(C)(C)C)NCCO)c2ccccc2n1 | 40 | 600 | 2.8
48 | Cc1cc(N/C(=N/CC2CCCCC2)Nc2nccs2)c2ccccc2n1 | 50 | > 1000 | 21
49 | CC(C)(C)/N=C(/Nc1nccs1)Nc1cccc2cnccc12 | 21 | > 1000 | -8.8
50 | Cc1cc(N/C(=N/C(C)(C)C)Nc2cnccn2)c2ccccc2n1 | – | > 1000 | –
51 | CC(C)(C)/N=C(\Nc1nccs1)Nc1ccnc2cc(C(F)(F)F)ccc12 | 32 | > 1000 | –
52 | CC(C)(C)/N=C(\Nc1ccc2ccccc2n1)Nc1nccs1 | 32 | > 1000 | –
53 | COc1cc(N/C(=N\C(C)(C)C)Nc2nccs2)c2ncccc2c1 | – | > 1000 | 5
